# Test results from ChEMBL document CHEMBL1152689, “Synthesis, tautomerism, and antimicrobial, anti-HCV, anti-SSPE, antioxidant, and antitumor activities of arylazobenzosuberones” (Bioorg Med Chem, 2009).
# The source made the active and inactive calls. No cut-off for these calls is given here.
# Tests used:
# [1] = test system: Penicillium italicum; assay: Antimicrobial activity against Penicillium italicum at 5 ug/mL by agar diffusion method; format: functional; settings: read-out: IZ
# [2] = test system: Syncephalastrum racemosum; assay: Antimicrobial activity against Syncephalastrum racemosum at 5 ug/mL by agar diffusion method; format: functional; settings: read-out: IZ
# [3] = test system: Candida albicans; assay: Antimicrobial activity against Candida albicans at 5 ug/mL by agar diffusion method; format: functional; settings: read-out: IZ
# [4] = test system: Staphylococcus aureus; assay: Antimicrobial activity against Staphylococcus aureus at 5 ug/mL by agar diffusion method; format: functional; settings: read-out: IZ
# [5] = test system: Pseudomonas aeruginosa; assay: Antimicrobial activity against Pseudomonas aeruginosa at 5 ug/mL by agar diffusion method; format: functional; settings: read-out: IZ
# [6] = test system: Bacillus subtilis; assay: Antimicrobial activity against Bacillus subtilis at 5 ug/mL by agar diffusion method; format: functional; settings: read-out: IZ
# [7] = test system: Escherichia coli; assay: Antimicrobial activity against Escherichia coli at 5 ug/mL by agar diffusion method; format: functional; settings: read-out: IZ
# [8] = test system: Aspergillus fumigatus; assay: Antimicrobial activity against Aspergillus fumigatus at 2.5 ug/mL by agar diffusion method; format: functional; settings: read-out: IZ
# [9] = test system: Penicillium italicum; assay: Antimicrobial activity against Penicillium italicum at 2.5 ug/mL by agar diffusion method; format: functional; settings: read-out: IZ
# [10] = test system: Syncephalastrum racemosum; assay: Antimicrobial activity against Syncephalastrum racemosum at 2.5 ug/mL by agar diffusion method; format: functional; settings: read-out: IZ
# [11] = test system: Candida albicans; assay: Antimicrobial activity against Candida albicans at 2.5 ug/mL by agar diffusion method; format: functional; settings: read-out: IZ
# [12] = test system: Staphylococcus aureus; assay: Antimicrobial activity against Staphylococcus aureus at 2.5 ug/mL by agar diffusion method; format: functional; settings: read-out: IZ
# [13] = test system: Pseudomonas aeruginosa; assay: Antimicrobial activity against Pseudomonas aeruginosa at 2.5 ug/mL by agar diffusion method; format: functional; settings: read-out: IZ
# [14] = test system: Bacillus subtilis; assay: Antimicrobial activity against Bacillus subtilis at 2.5 ug/mL by agar diffusion method; format: functional; settings: read-out: IZ
# [15] = test system: Escherichia coli; assay: Antimicrobial activity against Escherichia coli at 2.5 ug/mL by agar diffusion method; format: functional; settings: read-out: IZ
# [16] = test system: Aspergillus fumigatus; assay: Antimicrobial activity against Aspergillus fumigatus at 1.25 ug/mL by agar diffusion method; format: functional; settings: read-out: IZ
# [17] = test system: Penicillium italicum; assay: Antimicrobial activity against Penicillium italicum at 1.25 ug/mL by agar diffusion method; format: functional; settings: read-out: IZ
# [18] = test system: Syncephalastrum racemosum; assay: Antimicrobial activity against Syncephalastrum racemosum at 1.25 ug/mL by agar diffusion method; format: functional; settings: read-out: IZ
# [19] = test system: Candida albicans; assay: Antimicrobial activity against Candida albicans at 1.25 ug/mL by agar diffusion method; format: functional; settings: read-out: IZ
# [20] = test system: Staphylococcus aureus; assay: Antimicrobial activity against Staphylococcus aureus at 1.25 ug/mL by agar diffusion method; format: functional; settings: read-out: IZ
# [21] = test system: Pseudomonas aeruginosa; assay: Antimicrobial activity against Pseudomonas aeruginosa at 1.25 ug/mL by agar diffusion method; format: functional; settings: read-out: IZ
# [22] = test system: Bacillus subtilis; assay: Antimicrobial activity against Bacillus subtilis at 1.25 ug/mL by agar diffusion method; format: functional; settings: read-out: IZ
# [23] = test system: Escherichia coli; assay: Antimicrobial activity against Escherichia coli at 1.25 ug/mL by agar diffusion method; format: functional; settings: read-out: IZ
# [24] = test system: Aspergillus fumigatus; assay: Antimicrobial activity against Aspergillus fumigatus at 5 ug/mL by agar diffusion method; format: functional; settings: read-out: IZ
# [25] = test system: Hepatitis C virus; assay: Antiviral activity against HCV by cell based replicon assay; format: functional, Hepacivirus hominis
# How it was run: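 HCV replicon cells plated at 1×10^4 per well. Next day incubated at 37 °C with serially diluted compound in DMEM with 2% FBS and 0.5% DMSO. HCV RNA copy number measured by quantitative RT-PCR on total cellular RNA. Each point is the average of five replicates. Cytotoxicity measured by MTS in parallel.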
# [26] = test system: Measles morbillivirus; assay: Antiviral activity against Measles virus infected in intracranially dosed hamster assessed as inhibition of subacute sclerosing panencephalitis; format: functional
# How it was run: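 Hamsters under ether anesthesia injected intracranially, into the subarachnoid space at 2 mm depth, at 5, 10 and 20 mg/kg/day for 10 days. Four animals per group sacrificed on days 1–20. Brains homogenized in PBS and centrifuged, supernatant deproteinized with ethanol, then MIC in brain tissue determined by HPLC and bioassay.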
# [27] = test system: Radical scavenging activity; assay: Antioxidant activity assessed as DPPH free radical scavenging activity by measuring reduction in DPPH absorbance by ELISA relative to untreated control; format: functional; set-up: concentration or dose not given beside the values
# How it was run: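 Test compounds dissolved in DMSO, ascorbic acid standard in water, both serially diluted. 10 µl sample added to 90 µl of 100 µM DPPH in methanol and kept in the dark at 37 °C for 30 min. Absorbance read at 515 nm. Blank is DMSO plus DPPH. % reduction = (A_B − A_A)/A_B × 100. Run in triplicate.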
# [28] = Antioxidant activity assessed as inhibition of peroxynitrite-mediated 3-nitrotyrosine formation by HPLC; format: functional
# How it was run: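 Tyrosine and peroxynitrite, each 100 µM, reacted with compound at 0–300 µM in 100 mM phosphate buffer pH 7.4 at 37 °C for 15 min. Peroxynitrite made from acidified H2O2 plus KNO2, quenched with NaOH, and kept on ice no longer than 30 min before use.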
# [29] = test system: MC-38; assay: Antitumor activity against mouse Colon 38 cells implanted in iv dosed C57BL/6 mouse administered as single dose; format: functional, organism-based
# How it was run: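 Female C57BL/6 mice, 6 weeks old, given about 30 mg Colon 38 tumor tissue s.c. in the flank. Randomized into groups of n = 5 when tumors reached about 300 mm3 (day 1). Compound in 5% glucose given as a single iv tail-vein dose on day 1; controls received 5% glucose. Tumor volume = (length × width²)/2 and body weight tracked.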
# [30] = target: DNA topoisomerase 2-alpha (Mus musculus) (UniProt Q01320); assay: Inhibition of topoisomerase 2 from mouse P388 cells assessed as relaxation of pBR322 DNA by agarose gel electrophoresis relative to etoposide; format: cell-based
# Sequence of DNA topoisomerase 2-alpha (Mus musculus) (Q01320 whole entry): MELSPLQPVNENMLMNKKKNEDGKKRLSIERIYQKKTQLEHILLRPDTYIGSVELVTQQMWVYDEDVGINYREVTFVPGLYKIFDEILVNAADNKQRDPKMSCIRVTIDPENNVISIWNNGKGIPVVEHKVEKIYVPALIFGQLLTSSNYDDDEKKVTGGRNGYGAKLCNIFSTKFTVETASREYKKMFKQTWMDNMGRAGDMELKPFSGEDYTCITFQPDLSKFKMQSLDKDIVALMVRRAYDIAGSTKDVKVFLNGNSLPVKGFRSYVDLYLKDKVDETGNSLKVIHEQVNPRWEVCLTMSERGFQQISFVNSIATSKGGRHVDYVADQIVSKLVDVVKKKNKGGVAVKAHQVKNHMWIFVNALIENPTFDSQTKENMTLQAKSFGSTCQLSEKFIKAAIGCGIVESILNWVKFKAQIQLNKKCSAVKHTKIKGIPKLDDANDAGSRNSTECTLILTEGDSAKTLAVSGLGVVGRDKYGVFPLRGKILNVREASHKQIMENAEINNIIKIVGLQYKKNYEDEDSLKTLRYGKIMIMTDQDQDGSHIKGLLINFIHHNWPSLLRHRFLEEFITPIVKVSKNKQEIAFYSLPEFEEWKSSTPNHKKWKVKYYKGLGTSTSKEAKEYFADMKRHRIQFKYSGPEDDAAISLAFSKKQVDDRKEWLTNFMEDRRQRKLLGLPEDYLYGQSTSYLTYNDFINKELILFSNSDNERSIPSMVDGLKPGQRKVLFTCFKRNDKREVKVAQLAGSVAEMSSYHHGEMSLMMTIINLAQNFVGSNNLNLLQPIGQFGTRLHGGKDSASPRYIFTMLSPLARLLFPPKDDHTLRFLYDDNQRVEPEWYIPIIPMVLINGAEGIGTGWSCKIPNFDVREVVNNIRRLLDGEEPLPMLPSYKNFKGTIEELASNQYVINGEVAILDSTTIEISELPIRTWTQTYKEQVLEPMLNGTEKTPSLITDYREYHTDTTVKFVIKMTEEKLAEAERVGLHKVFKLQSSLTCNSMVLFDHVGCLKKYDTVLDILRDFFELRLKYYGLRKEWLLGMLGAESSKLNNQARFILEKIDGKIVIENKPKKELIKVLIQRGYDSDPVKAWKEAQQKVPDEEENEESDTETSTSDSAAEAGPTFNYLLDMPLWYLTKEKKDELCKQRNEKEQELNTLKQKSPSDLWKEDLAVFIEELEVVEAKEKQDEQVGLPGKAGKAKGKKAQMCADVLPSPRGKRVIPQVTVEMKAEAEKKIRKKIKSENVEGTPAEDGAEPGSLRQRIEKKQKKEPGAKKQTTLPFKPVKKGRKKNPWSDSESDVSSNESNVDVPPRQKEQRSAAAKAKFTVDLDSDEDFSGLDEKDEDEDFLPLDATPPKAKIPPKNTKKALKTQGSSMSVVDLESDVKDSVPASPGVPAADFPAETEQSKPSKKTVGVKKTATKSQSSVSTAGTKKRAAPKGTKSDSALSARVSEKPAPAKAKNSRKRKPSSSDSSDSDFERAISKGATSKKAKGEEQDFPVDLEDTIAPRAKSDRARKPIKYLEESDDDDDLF
# How it was run: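 Topoisomerase II purified from P388 cells. One unit relaxes 0.125 µg supercoiled pBR322 DNA, incubated with or without inhibitor at 30 °C for 1 h in 50 mM Tris-HCl pH 8.0, 100 mM KCl, 10 mM MgCl2, 0.5 mM DTT, 1 mM ATP and 30 µg/ml BSA. Products run on 0.7% agarose in TBE, stained with ethidium bromide and imaged under UV.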
# [31] = target: T1, DNA topoisomerase 1 (Homo sapiens) (UniProt P11387); assay: Inhibition of topoisomerase 1 relative to etoposide
# T1 sequence (whole entry): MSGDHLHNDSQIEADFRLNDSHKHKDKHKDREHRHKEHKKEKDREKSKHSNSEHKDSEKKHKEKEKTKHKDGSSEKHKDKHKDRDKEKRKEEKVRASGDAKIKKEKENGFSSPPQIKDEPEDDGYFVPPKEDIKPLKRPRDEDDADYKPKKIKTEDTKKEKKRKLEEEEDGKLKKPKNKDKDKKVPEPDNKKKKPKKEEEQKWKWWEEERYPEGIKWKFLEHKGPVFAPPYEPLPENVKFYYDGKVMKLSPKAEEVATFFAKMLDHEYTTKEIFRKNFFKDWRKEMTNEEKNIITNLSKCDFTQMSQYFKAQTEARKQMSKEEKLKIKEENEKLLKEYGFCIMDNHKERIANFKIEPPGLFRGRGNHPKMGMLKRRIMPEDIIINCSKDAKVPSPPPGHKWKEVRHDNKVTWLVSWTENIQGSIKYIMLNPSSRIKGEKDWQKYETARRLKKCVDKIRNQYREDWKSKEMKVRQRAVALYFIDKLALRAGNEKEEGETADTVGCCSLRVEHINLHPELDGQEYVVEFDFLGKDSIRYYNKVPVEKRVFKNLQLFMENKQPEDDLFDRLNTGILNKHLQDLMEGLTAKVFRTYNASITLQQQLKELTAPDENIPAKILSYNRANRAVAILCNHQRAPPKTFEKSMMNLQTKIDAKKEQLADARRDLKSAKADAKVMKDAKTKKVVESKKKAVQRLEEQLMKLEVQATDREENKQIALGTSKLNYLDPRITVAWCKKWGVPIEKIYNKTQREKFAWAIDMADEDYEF
Structure (SMILES),zone of inhibition at 5 µg/mL [1] [mm],zone of inhibition at 5 µg/mL [2] [mm],zone of inhibition at 5 µg/mL [3] [mm],zone of inhibition at 5 µg/mL [4] [mm],zone of inhibition at 5 µg/mL [5] [mm],zone of inhibition at 5 µg/mL [6] [mm],zone of inhibition at 5 µg/mL [7] [mm],zone of inhibition at 2.5 µg/mL [8] [mm],zone of inhibition at 2.5 µg/mL [9] [mm],zone of inhibition at 2.5 µg/mL [10] [mm],zone of inhibition at 2.5 µg/mL [11] [mm],zone of inhibition at 2.5 µg/mL [12] [mm],zone of inhibition at 2.5 µg/mL [13] [mm],zone of inhibition at 2.5 µg/mL [14] [mm],zone of inhibition at 2.5 µg/mL [15] [mm],zone of inhibition at 1.25 µg/mL [16] [mm],zone of inhibition at 1.25 µg/mL [17] [mm],zone of inhibition at 1.25 µg/mL [18] [mm],zone of inhibition at 1.25 µg/mL [19] [mm],zone of inhibition at 1.25 µg/mL [20] [mm],other results
CN(C/C=C/C#CC(C)(C)C)Cc1cccc2ccccc12 [TERBINAFINE],19,21,19,15,11,22,27,18,9,13,10,6,5,18,20,11,4,9,6,4,zone of inhibition at 1.25 µg/mL [21]: 0 mm; zone of inhibition at 1.25 µg/mL [22]: 11 mm; zone of inhibition at 1.25 µg/mL [23]: 13 mm; zone of inhibition at 5 µg/mL [24]: 24 mm
NC(=O)c1ncn([C@@H]2O[C@H](CO)[C@@H](O)[C@H]2O)n1 [RIBAVIRIN],,,,,,,,,,,,,,,,,,,,,MIC [25]: 16.1 µg/mL; MIC [26]: 77.9 µg/mL
O=C1/C(=N/Nc2cccc([N+](=O)[O-])c2)CCCc2ccccc21,0,19,15,10,0,19,12,11,0,12,8,6,0,13,5,8,0,9,5,0,zone of inhibition at 1.25 µg/mL [21]: 0 mm; zone of inhibition at 1.25 µg/mL [22]: 8 mm; zone of inhibition at 1.25 µg/mL [23]: 0 mm; MIC [25]: 1.04 µg/mL; MIC [26]: 6.11 µg/mL; Activity [27]: 81.1%; IC50 [28]: 56 µM; Activity [29]: Active; Ratio [30]: 4.53; Ratio [31]: 4.5; zone of inhibition at 5 µg/mL [24]: 20 mm
Cc1c(C)c2c(c(C)c1O)CCC(C)(C(=O)O)O2 (configuration not stated) [TROLOX],,,,,,,,,,,,,,,,,,,,,IC50 [28]: 58.4 µM
c1ccc2c(c1)CCCc1nnc3nncn3c1-2,8,18,9,14,0,16,9,0,0,9,4,8,0,7,0,0,0,0,0,5,zone of inhibition at 1.25 µg/mL [21]: 0 mm; zone of inhibition at 1.25 µg/mL [22]: 4 mm; zone of inhibition at 1.25 µg/mL [23]: 0 mm; zone of inhibition at 5 µg/mL [24]: 10 mm
